The source made the active and inactive calls. No cut-off for these calls is given here.
Experiments:
[1] = system: Escherichia coli; experiment: Vmax in the peptidyltransferase reaction; assay type: functional
Summary of the method: (§1)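 E. coli ribosomes (washed, 2.78 A260 units) loaded with Ac[14C]Phe-tRNA (21 pmol) in 100 mM Tris-Cl pH 7.5, 100 mM NH4Cl, 15 mM Mg(OAc)2, 0.65 mM DTT, 1.2 mM GTP, FWR, poly(U), 28 °C for 8 min. Analogue then added as acceptor. Radiolabelled product counted and blank-corrected. Duplicates at five substrate concentrations. Km/Vmax from double-reciprocal plots by Wilkinson analysis.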

[2] = system: Escherichia coli; experiment: Compound was evaluated for the substrate activity in the peptidyltransferase reaction of Escherichia coli ribosomes.
[3] = system: Escherichia coli; experiment: Michaelis constant (Km) in the peptidyltransferase reaction; assay type: functional; summary of the method: as §1
[4] = system: Escherichia coli; experiment: Michaelis constant (Km) in the peptidyltransferase reaction; Inactive; assay type: functional; summary of the method: as §1

Row | SMILES | Vmax [1] [pmol/min] | Substrate efficiency [2] [%] | Km [3] [µM] | Km [4]
1 | CC(=O)Nc1ccc(CC(N)C(=O)NC2C(CO)OC(n3cnc4c(N(C)C)ncnc43)C2O)cc1 (stereo unspecified) | 0.45 | 23.7 | 256 | 
2 | CCCC(=O)Nc1ccc(CC(N)C(=O)NC2C(CO)OC(n3cnc4c(N(C)C)ncnc43)C2O)cc1 (stereo unspecified) | 0.53 | 19.5 | 367 | 
3 | CN(C)c1ncnc2c1ncn2C1OC(CO)C(NC(=O)C(N)Cc2ccc([N+](=O)[O-])cc2)C1O (stereo unspecified) | 0.39 | 20.7 | 255 | 
4 | COc1ccc(C[C@H](N)C(=O)N[C@H]2[C@@H](O)[C@H](n3cnc4c(N(C)C)ncnc43)O[C@@H]2CO)cc1 | 0.99 | 100 | 134 | 
5 | CN(C)c1ncnc2c1ncn2C1OC(CO)C(NC(=O)C(N)Cc2ccc(NC(=O)CBr)cc2)C1O (stereo unspecified) |  |  |  | inactive
6 | CN(C)c1ncnc2c1ncn2C1OC(CO)C(NC(=O)C(N)Cc2ccc(N)cc2)C1O (stereo unspecified) | 0.79 | 89 | 120 | 

Source: ChEMBL document CHEMBL1121798, “Puromycin analogues. Effect of aryl-substituted puromycin analogues on the ribosomal peptidyltransferase reaction” (J Med Chem, 1981)
